From ChEMBL document CHEMBL2062410, “Synthesis, characterization and pharmacological study of 4,5-dihydropyrazolines carrying pyrimidine moiety” (2012) come the findings set out here.

For orientation: inhibition means the share of the control response that was lost under treatment. A word on the inhibition in vivo: it is the drop in the measured response relative to a control, in per cent.

What all share (type): functional
Assay [1] deals with Mus musculus. Put plainly: Analgesic activity in Swiss albino mouse assessed as increase in reaction time at 10 mg/kg, ip measured 30 mins post dose by tail immersion method. As to conditions: route intraperitoneal. Summed up:
(§1)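 Tail immersion in Swiss albino mice, 6 per group, heat as pain source. Tail tip dipped in a thermostatic bath held at 55 °C. Basal reaction time noted before treatment. Test compounds at 10 mg/kg i.p., with pentazocine as reference. Reaction time read at 30, 60 and 90 min, given as mean ± SEM with % increase over basal.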

For assay [2], the system named is Mus musculus. Description: Analgesic activity in Swiss albino mouse assessed as increase in reaction time at 10 mg/kg, ip measured 60 mins post dose by tail immersion method. The following applies: route intraperitoneal. Summed up: as §1
Assay [3] concerns Mus musculus. Put plainly: Analgesic activity in Swiss albino mouse assessed as increase in reaction time at 10 mg/kg, ip measured 90 mins post dose by tail immersion method. The following applies: route intraperitoneal. Summed up: as §1
The nature of assay [4]: Free radical scavenging activity assessed as inhibition of DPPH radical generation at 25 ug. Summed up:
(§2)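 Brand-Williams method: 1 mL sample at […] per mL mixed with 2 mL of 0.2 mM methanolic DPPH. Stood 30 min at room temperature, then absorbance read at 517 nm. % scavenging calculated relative to 0.2 mM DPPH control without sample.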
On the technique in general: Loss of DPPH colour is used to gauge radical scavenging.

A short description of assay [5]: Free radical scavenging activity assessed as inhibition of DPPH radical generation at 50 ug. Summed up:
as §2

Assay [6] is described as follows: Free radical scavenging activity assessed as inhibition of DPPH radical generation at 100 ug. Summed up:
as §2

A short description of assay [7]: Free radical scavenging activity assessed as inhibition of hydroxyl radical generation at 100 ug by Fenton reaction method.
The nature of assay [8]: Free radical scavenging activity assessed as inhibition of superoxide anion generation at 100 ug.
Assay [9] can be described thus: Free radical scavenging activity assessed as inhibition of nitric oxide generation at 100 ug.
The test system of assay [10] is Rattus norvegicus. Description: Antiinflammatory activity in Wistar albino rat assessed as inhibition of carrageenan-induced paw edema dosed at 20 mg/kg in plantar region of paw administered 30 mins before carrageenan challenge measured 0.5 hrs post carrageenan-induced inflammation. Summed up:
(§3)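 Wistar albino rats of either sex, 180–250 g, fasted 12 h before and during testing. Test compounds at 20 mg/kg given 30 min before carrageenan (0.1 mL of 1% w/v) injected into the plantar paw; diclofenac 20 mg/kg as reference. Paw volume by plethysmography at 30–180 min. % inhibition = (1 − Vt/Vc) × 100 against control edema; mean ± SEM, n = 6.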
In general terms: In the carrageenan paw model, swelling and tenderness develop within hours.

The test system of assay [11] is Rattus norvegicus. Description: Antiinflammatory activity in Wistar albino rat assessed as inhibition of carrageenan-induced paw edema dosed at 20 mg/kg in plantar region of paw administered 30 mins before carrageenan challenge measured 1 hr post carrageenan-induced inflammation. Summed up:
as §3

The test system of assay [12] is Rattus norvegicus. Description: Antiinflammatory activity in Wistar albino rat assessed as inhibition of carrageenan-induced paw edema dosed at 20 mg/kg in plantar region of paw administered 30 mins before carrageenan challenge measured 1.5 hrs post carrageenan-induced inflammation. Summed up:
as §3

In assay [13] the test system is Rattus norvegicus. Description: Antiinflammatory activity in Wistar albino rat assessed as inhibition of carrageenan-induced paw edema dosed at 20 mg/kg in plantar region of paw administered 30 mins before carrageenan challenge measured 2 hrs post carrageenan-induced inflammation. Summed up: as §3
Assay [14] relates to Rattus norvegicus. Put plainly: Antiinflammatory activity in Wistar albino rat assessed as inhibition of carrageenan-induced paw edema dosed at 20 mg/kg in plantar region of paw administered 30 mins before carrageenan challenge measured 2.5 hrs post carrageenan-induced inflammation. Summed up:
as §3

For assay [15], the system named is Rattus norvegicus. Description: Antiinflammatory activity in Wistar albino rat assessed as inhibition of carrageenan-induced paw edema dosed at 20 mg/kg in plantar region of paw administered 30 mins before carrageenan challenge measured 3 hrs post carrageenan-induced inflammation. Summed up: as §3

`CC(C)=CCN1CC[C@@]2(C)c3cc(O)ccc3C[C@@H]1[C@@H]2C` (relative stereo): the Activity in the assay with Mus musculus [1] came to 25.7%; with Mus musculus [2], 45.79%; with Mus musculus [3] it was 67.28%.

In the case of `Cc1ccc([C@H]2CC(c3ccc(Br)cc3)=NN2c2ncc(Br)cn2)cc1`, the inhibition in assay [4] amounted to 55.3%; in assay [5], 66.3%; in assay [6], 69.3%; in assay [7], 71.5%; in [8], 50.2%; in assay [9], 33.7%.

For the molecule `Clc1ccc([C@H]2CC(c3ccc(Br)cc3)=NN2c2ncc(Br)cn2)cc1`, the inhibition amounted to 56.8% in assay [4]; 68.2% in assay [5]; 78.9% in assay [6]; 66.3% in [7]; 38.9% in assay [8]; 40.2% in assay [9].

In the case of `O=C(O)Cc1ccccc1Nc1c(Cl)cccc1Cl` [DICLOFENAC], the inhibition in vivo at 20 mg/kg in the assay with Rattus norvegicus [10] came to 61%; with Rattus norvegicus [11] it was 69%; in the assay with Rattus norvegicus [12], 67%; with Rattus norvegicus [13], 78%; with Rattus norvegicus [14], 71%; with Rattus norvegicus [15], 80%.

Turning to `Cc1ccc([C@H]2CC(c3ccccc3)=NN2c2ncc(Br)cn2)cc1`, the inhibition is 67.5% in assay [4]; 79.2% in [5]; 94.1% in [6]; 89.1% in assay [7]; 59.1% in [8]; 56.1% in [9]. In addition, the inhibition in vivo at 20 mg/kg was 63% in the assay on Rattus norvegicus [10]; 68% with Rattus norvegicus [11]; 71% in the assay with Rattus norvegicus [12]; 69% in the assay with Rattus norvegicus [13]; 72% in the assay on Rattus norvegicus [14]; 79% with Rattus norvegicus [15]. Also, the Activity with Mus musculus [1] is listed as 16.51%; in the assay with Mus musculus [2], 73.66%; in the assay with Mus musculus [3], 65.63%.

Take `Clc1ccc([C@H]2CC(c3ccccc3)=NN2c2ncc(Br)cn2)cc1`: the inhibition in assay [4] is 60.1%; in assay [5] it was 78.1%; in assay [6], 93.5%; in [7], 87.9%; in assay [8], 60%; in assay [9] it was 43.3%. The inhibition in vivo at 20 mg/kg in the assay with Rattus norvegicus [10] was found to be 61%; in the assay on Rattus norvegicus [11] it was 70%; in the assay with Rattus norvegicus [12] it was 71%; with Rattus norvegicus [13], 76%; with Rattus norvegicus [14], 72%; in the assay on Rattus norvegicus [15] it was 78%. Moreover, the Activity amounted to 29.71% in the assay with Mus musculus [1], 72.16% in the assay with Mus musculus [2] and 78.31% in the assay on Mus musculus [3].

Consider `Brc1ccc(C2=NN(c3ncc(Br)cn3)[C@@H](c3ccc(Br)cc3)C2)cc1`, for which the inhibition in assay [4] turned out to be 51.5%; in [5], 69.7%; in assay [6], 78.2%; in assay [7], 71.4%; in assay [8] it was 52.5%; in [9], 23.8%.

In the case of `COc1ccc([C@H]2CC(c3ccc(Cl)cc3)=NN2c2ncc(Br)cn2)cc1`, the inhibition in assay [4] was determined as 68.5%; in assay [5], 79.4%; in [6], 89.8%; in assay [7], 81.6%; in assay [8] it was 58.7%; in assay [9] it was 46.2%. The inhibition in vivo at 20 mg/kg in the assay with Rattus norvegicus [10] is 58%; in the assay with Rattus norvegicus [11], 62%; in the assay on Rattus norvegicus [12], 64%; in the assay on Rattus norvegicus [13], 70%; in the assay with Rattus norvegicus [14] it was 69%; with Rattus norvegicus [15] it was 73%. Also, the Activity in the assay with Mus musculus [1] worked out at 28.97%; with Mus musculus [2], 39.25%; in the assay with Mus musculus [3] it was 71.96%.

As to `Cc1ccc([C@H]2CC(c3ccc(Cl)cc3)=NN2c2ncc(Br)cn2)cc1`, the inhibition is 54.4% in assay [4]; 71.8% in [5]; 80% in assay [6]; 63.2% in [7]; 43.8% in assay [8]; 38.1% in [9].

In the case of `Clc1ccc(C2=NN(c3ncc(Br)cn3)[C@@H](c3ccccc3)C2)cc1`, the inhibition is 62.7% in assay [4]; 76.5% in [5]; 90.5% in assay [6]; 82.6% in [7]; 42.6% in [8]; 39.1% in assay [9]. The inhibition in vivo at 20 mg/kg in the assay with Rattus norvegicus [10] is 60%; in the assay with Rattus norvegicus [11], 71%; with Rattus norvegicus [12] it was 71%; with Rattus norvegicus [13], 73%; in the assay on Rattus norvegicus [14], 70%; in the assay on Rattus norvegicus [15], 75%. Besides, the Activity in the assay with Mus musculus [1] amounted to 37.62%; with Mus musculus [2], 70.79%; in the assay on Mus musculus [3], 84.65%.

Consider `Clc1ccc(C2=NN(c3ncc(Br)cn3)[C@@H](c3ccc(Br)cc3)C2)cc1`, for which the inhibition came to 52.2% in assay [4]; 67.3% in assay [5]; 78.5% in assay [6]; 70.6% in [7]; 24.6% in assay [8]; 38.1% in assay [9].

With `Brc1ccc([C@H]2CC(c3ccccc3)=NN2c2ncc(Br)cn2)cc1`, the inhibition in assay [4] was determined as 65.4%; in assay [5], 79.6%; in [6], 93.4%; in assay [7] it was 86.8%; in assay [8] it was 62.1%; in [9], 47.6%. Also, the inhibition in vivo at 20 mg/kg in the assay on Rattus norvegicus [10] came to 64%; in the assay on Rattus norvegicus [11], 68%; in the assay with Rattus norvegicus [12], 74%; in the assay with Rattus norvegicus [13] it was 74%; in the assay with Rattus norvegicus [14], 78%; with Rattus norvegicus [15], 76%. Besides, the figures for the Activity in the assay on Mus musculus [1], with Mus musculus [2] and in the assay with Mus musculus [3] were 25.76%, 62.01% and 59.39%, respectively.

For the molecule `Cc1cc(C(C)(C)C)c(O)c(C(C)(C)C)c1`, the inhibition in assay [4] was 65.9%; in [5], 79.4%; in assay [6] it was 93.2%; in assay [7], 87%; in assay [8], 64%; in assay [9], 43.2%.

Turning to `Clc1ccc(C2=NN(c3ncc(Br)cn3)[C@@H](c3ccc(Cl)cc3)C2)cc1`, the inhibition in assay [4] is 54.5%; in assay [5] it was 69.2%; in assay [6], 78.3%; in [7] it was 69.4%; in assay [8], 38.6%; in [9], 31.4%.

As for `O=[N+]([O-])c1ccc([C@H]2CC(c3ccccc3)=NN2c2ncc(Br)cn2)cc1`, the inhibition in [4] turned out to be 54.5%; in assay [5], 64.7%; in assay [6], 75.6%; in assay [7], 79.2%; in assay [8], 42.2%; in assay [9], 32.1%.
